The list is not random: actives were taken first. Their share in the collection is about 2.9%.
SENP8 block-1 = SENP8 protease inhibitors, primary screen, biochemical, luminescence; purified SENP8, Z-RLRGG-aminoluciferin cleavage; inhibition, % at 10 µM; actives 1.2% (n = 330,000); AID 2540, 2010; in the data active = inhibition above about 50%
Target sequence (Q96LD8 whole entry, looked up): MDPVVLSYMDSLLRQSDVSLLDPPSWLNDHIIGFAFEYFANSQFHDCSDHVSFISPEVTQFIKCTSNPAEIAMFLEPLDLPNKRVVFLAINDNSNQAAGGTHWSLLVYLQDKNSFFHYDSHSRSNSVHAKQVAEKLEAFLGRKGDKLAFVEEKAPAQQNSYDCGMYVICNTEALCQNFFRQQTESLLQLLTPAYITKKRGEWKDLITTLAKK
SENP6 inh = SENP6 protease inhibitors, primary screen, biochemical, luminescence, uHTS. Sentrin-specific protease 6 (Homo sapiens), Q9GZR1. inhibition, % at 10 µM. AID 2599, 2010. Recombinant SENP6 catalytic domain, aminoluciferin luminescence. actives 1.8% (n = 330,000);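 active = inhibition above about 50% at the single tested dose, limit read from the data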;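 also: plate controls were DMSO wells with enzyme for no effect and DMSO wells lacking enzyme for full effect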
HSP90 inh = HSP90 inhibitors, primary screen, cell lysate, luminescence | inhibition, % at 5.6 µM | actives 0.91% (n = 290,000) | AID 1789, 2009 | Rabbit reticulocyte lysate, luciferase refolding luminescence, 3 h;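 active = inhibition above the screen-wide mean plus 3 SD, computed separately per campaign, cut at about 16% in these data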;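 also: 0% = DMSO wells and 100% = 60 µM geldanamycin wells; inhibitors lower the luminescence because luciferase stays unfolded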
SENP7 inh = SENP7 protease inhibitors, primary screen, biochemical, luminescence, uHTS. actives 1.5% (n = 330,000). Sentrin-specific protease 7 (Homo sapiens), Q9BQF6. inhibition, % at 5 µM. AID 434973, 2010. recombinant SENP7, Z-RLRGG-aminoluciferin luminescence, 40 min;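 active = inhibition above about 50% at the single test dose, limit read from the data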;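 also: plate controls were DMSO with enzyme for no effect and no enzyme buffer wells for full effect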
SENP1 FRET inh = human SENP1 catalytic domain inhibitors, primary screen, biochemical, FRET, uHTS | recombinant SENP1 catalytic domain, CyPet-SUMO1-YPet FRET cleavage | Sentrin-specific protease 1 (Homo sapiens), Q9P0U3 | inhibition, % at 10 µM | actives 0.21% (n = 360,000);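 active = inhibition at least 30% at 10 µM, raw YFP signal under a set limit, fluorescence ratio 0.5 to 1.5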;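 also: 0% = enzyme with DMSO and 100% = no enzyme wells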
Target sequence (Q9P0U3 419-644 limits assumed): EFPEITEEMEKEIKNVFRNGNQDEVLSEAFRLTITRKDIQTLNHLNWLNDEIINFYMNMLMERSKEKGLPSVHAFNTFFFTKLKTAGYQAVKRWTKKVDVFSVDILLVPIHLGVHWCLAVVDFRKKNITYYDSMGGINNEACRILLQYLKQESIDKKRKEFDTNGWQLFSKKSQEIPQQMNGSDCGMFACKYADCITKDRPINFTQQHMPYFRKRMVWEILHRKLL
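Test system: recombinant human SENP1 catalytic domain, His6-tagged / Medium: pH 8 Tris buffer with EDTA, NaCl, BME, BSA, NP40, catalase / Also added: SUMO1 FRET substrate flanked by Cypet and Ypet, 25 nM / Times: 50 min reaction at room temperature / Signal: FRET, CFP and YFP emission / Control set: no-enzyme low control and enzyme-plus-DMSO high control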
SENP8 block-2 = human SENP8 protease inhibitors, primary screen, biochemical, fluorescence, Nedd8 protein substrate, uHTS; recombinant SENP8; inhibition, % at 20 µM; AID 602440, 2012; actives 0.64% (n = 360,000); in the data active = inhibition mostly above about 40%, no sharp cut-off; inactive = mostly below about 27%
Active calls of the source: *; . = not tested or not shown.

SMILES	SENP8 block-1	SENP6 inh	HSP90 inh	SENP7 inh	SENP1 FRET inh	SENP8 block-2
O=C(O)c1cccc(S(=O)(=O)N2CCN(C(c3ccccc3)c3ccccc3)CC2)c1	-9	-15	0	-5	6	4
Cc1ccc(Nc2ccc([N+](=O)[O-])ccc2=O)cc1	6	21	.	7	0	43*
CCOc1ccc(NC(C)c2cc(Cl)ccc2O)cc1 (stereo not given)	-7	-2	2	-1	-1	46*
Cc1nn(C)c(C)c1/C=N/NC(=O)c1csc2ccccc12	-8	-12	6	-2	.	.
CCc1ccc2c(c1)c(N=NC1=NC(=O)CS1)c(O)n2C	3	5	3	6	5	40*
COc1ccc(C(=O)C(C)OC(=O)CCN2C(=O)C3CC=CCC3C2=O)cc1 (stereo not given)	-14	1	.	-5	1	10
O=C1c2ccccc2C(=O)C1c1ccc(O)cc1	-1	46	0	-7	-35	-363
COc1cc(/C=C2/C(=O)N(c3ccc([N+](=O)[O-])cc3)N=C2N2CCOCC2)ccc1O	-1	42	5	21	5	64*
CCOC(=O)c1cc2c(=Cc3ccc(N(C)C)cc3)c3ccccc3n2[n+]1C	.	.	.	.	44	91*
O=C(CN1CCN(c2ccc(F)cc2)CC1)N1N=CCC1c1ccccc1 (stereo not given)	-5	-10	3	7	3	14
CCCCC[n+]1ccn(C2=C([O-])c3ccccc3C(=O)/C2=N\S(=O)(=O)c2ccc(Br)cc2)c1	16	35	1	7	5	80*
O=[N+]([O-])c1cc2c(cc1C=Nc1ccccc1)OCO2	13	57*	7	12	-1	-304
CC(C)Sc1nc2c(cnn2-c2ccc(Cl)cc2)c(=O)[nH]1	-3	-14	0	0	1	4
O=C(c1ccnc(Cl)c1)N1CCCC(N2CCN(c3ccccc3F)CC2)C1 (stereo not given)	-2	-4	2	10	0	36
O=S1(=O)C=C[C@@H](CO)N1Cc1ccc(Br)cc1	.	.	.	.	3	15
Cc1ccc2cc(NC(=O)c3cccc(F)c3)ccc2n1	31	58*	5	40	-3	25
COC(=O)[C@@]12C[C@@H](CC(=O)N3CCOCC3)C(=O)N(Cc3ccc4c(c3)OCO4)C1=CCC(C)(C)C2	.	.	.	.	2	30
CCc1nc(C)cn1S(=O)(=O)c1cc(C)c(OC)c(C)c1C	-1	-13	-5	3	2	18
O=c1c2sc3nc(N4CCOCC4)c4c(c3c2ncn1C(c1ccccc1)c1ccccc1)CCCC4	.	.	.	.	0	-422
O=C(NC(=S)NNC(=O)c1cc2ccccc2cc1O)c1ccco1	61*	15	-2	45	-1	8
O=C1CC(c2ccccc2)Oc2cc(O)ccc21 (stereo not given)	5	-10	3	-1	-1	15
O=C(COC(=O)C1CC1)Nc1ccc(N=Nc2ccccc2)cc1	-28	-13	3	-2	1	43*
O=[N+]([O-])c1ccccc1NCCOc1ccccc1	60*	82*	0	73*	1	16
Clc1ccccc1OCc1nc(-c2ccccn2)no1	69*	86*	8	84*	1	26
Cc1c(N2C(=O)/C(=C\c3ccc(N(C)C)cc3)N(C)C2=S)c(=O)n(-c2ccccc2)n1C	.	.	-1	.	69*	34
SMILES	SENP8 block-1	SENP6 inh	HSP90 inh	SENP7 inh	SENP1 FRET inh	SENP8 block-2
COc1cc(OC)cc(C(=O)Nc2ccc3c(c2)CCCN3C(=O)c2cccs2)c1	-8	24	0	6	0	16
COc1cc(C=NNc2ccc(S(=O)(=O)Nc3ccccc3C(=O)O)cc2[N+](=O)[O-])ccc1O	-16	0	.	-8	2	46*
CCCC(=O)Nc1ccccc1NC(=O)c1ccc(OCC)cc1	1	-3	6	-1	4	14
O=c1c2c(nc3cc(-c4cccc(F)c4)[nH]n13)CCC2	44	60*	0	45	2	-270
CCOC(=O)c1c(S(=O)(=O)NCC(=O)N2CCN(c3ccc(F)cc3)CC2)c(C)n(C)c1C	-9	-26	-1	-14	2	14
O=C(CCN1C(=O)/C(=C\C=C\c2ccccc2)SC1=S)Nc1cccc(C(=O)O)c1	55*	53*	0	-11	-11	24
O=c1sc2ccccc2c(N2CCCCC2)c1[N+](=O)[O-]	28	-16	-2	9	4	6
CC(C)(C)c1ccc(COn2ccnc2)cc1	-3	3	-3	2	0	2
O=[N+]([O-])c1cc([N+](=O)[O-])c2nonc2c1Nc1ccccc1O	8	26	6	20	-14	22
Cc1ccnc(NC(=O)CCC(=O)N(CC(=O)NC(C)(C)C)c2ccc3c(c2)OCO3)c1	7	-24	-2	1	-2	1
COc1ccccc1OCCC(=O)Nc1cccc(S(=O)(=O)N2CCOCC2)c1	4	-2	.	-4	0	5
O=S(=O)(/N=C(/Nc1ccccc1F)c1ccccc1)c1ccccc1	-4	-3	4	2	0	10
CC1OC2CC(=O)OC2C2=C1C(=O)c1c(O)cccc1C2=O (stereo not given)	.	.	.	.	5	99*
O=C(Nc1ccccc1F)C1COc2ccccc2O1 (stereo not given)	-8	-1	-4	2	0	11
CC(C)[n+]1ccn(C2=C([O-])c3ccccc3C(=O)/C2=N\S(=O)(=O)c2ccccc2)c1	16	43	0	16	0	86*
COc1cccc(C(=O)N2CCC2(C)C(=O)O)c1 (stereo not given)	.	.	.	.	-1	8
COc1cc(/C=C2\SC(=S)N(N3CCOCC3)C2=O)cc(OC)c1OC	3	-26	-2	-10	4	32
Cc1ccc(C(=O)CSc2nnc3ccccn23)c(C)c1	-16	-11	12	-11	2	11
COc1ccc(/C=C2\CN(Cc3ccccc3)C/C(=C\c3ccc(OC)c(O)c3)C2=O)cc1O	3	-19	18*	-1	-9	23
COc1ccc(/C(O)=C2/C(=O)C(=O)N(Cc3ccco3)C2c2cccs2)cc1 (stereo not given)	0	-16	-1	-8	-1	-22
Cc1ccc2[nH]c3c(c2c1)CN(C(C)C)CC3	3	-14	16*	3	-5	-13
COc1ccc(NC(=O)c2ccc(-c3ccc(C)c4ccccc34)o2)cc1	5	-1	2	-10	1	-74
CC(C(=O)O/N=C(\N)c1ccccn1)c1ccc([N+](=O)[O-])cc1 (stereo not given)	4	10	3	4	1	8
Cc1[nH]n(-c2ccccc2)c(=O)c1C=Nc1ccc(S(=O)(=O)Nc2nccs2)cc1	-4	2	2	-2	3	44*
Cc1ccccc1NC(=O)C(=O)Nc1ccccc1C	9	30	4	80*	0	11
